The species named for series [1] is Mus musculus. The series can be described thus: Mouse behavior activity was determined; Dwk= Depressant(Weak). The class given is functional, organism-based. The procedure, abridged:
(§1)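 Male Simonsen (ICR) fBR mice, 18-24 g, groups of three, given 3, 10, 30, 100, 300 or 1000 mg/kg ip as aqueous solution and observed for behavioral profile; deaths followed up to 7 days.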

The nature of series [2]: Lethal dose in mouse, in groups of ten. To be noted: in vivo. The class given is toxicity, organism-based.
The subject of series [3] is Mus musculus. The series is described as follows: Compound was evaluated in vivo for reserpine hypothermia after oral administration in mouse. Minimum active dose was reported, with the percent reversal at 10 mg/kg in parenthesis; I=inactive. It is filed as functional, organism-based. More on the design: dose 10 mg/kg. The procedure, abridged: (§2)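 Male HLa (ICR) BR mice, 18-24 g, in groups of eight; reserpine 5 mg/kg ip given 2 h before oral test compound as aqueous solution. Rectal temperature taken hourly; 1-4-h hypothermia assessed by analysis of variance.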

The species named for series [4] is Mus musculus. The series is described as follows: Compound was evaluated for maximal electroshock antagonism (MES) against mice; I=inactive. It is filed as functional, organism-based. The procedure, abridged: (§3)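 Male HLa (ICR) BR mice, groups of eight to ten, dosed ip (aqueous solution) 15 min before transcorneal electroshock (50 mA, 0.2 s). End point: abolition of tonic hind-limb extension; quantal ED50 by Litchfield-Wilcoxon.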
In general terms: In the maximal electroshock model the usual endpoint is tonic extension of the hind limbs.

The species entered for series [5] is Mus musculus. The series is described as follows: Evaluated for antagonism of reserpine induced hypothermia. The class given is functional. The procedure, abridged: as §2
The nature of series [6]: HPLC capacity factor (k'). The class given is ADME.
For series [7], the species on record is Mus musculus. The series is described as follows: Mouse behavior activity was determined; Dwk= Depressant Weak. The class given is functional, organism-based. The procedure, abridged: as §1
In series [8] the test system is Mus musculus. The series is described as follows: Compound was evaluated in vivo for reserpine hypothermia after oral administration in mouse Minimum active dose was reported; Inactive. It is filed as functional, organism-based. The procedure, abridged:
as §2

The species named for series [9] is Mus musculus. The series can be described thus: Compound was evaluated for antagonism of reserpine induced hypothermia; Inactive. The class given is functional, organism-based. The procedure, abridged:
as §2

For series [10], the species on record is Mus musculus. The series is described as follows: Compound was evaluated for maximal electroshock antagonism (MES) against mice; Inactive. The class given is functional, organism-based. The procedure, abridged: as §3
The species named for series [11] is Mus musculus. The series is described as follows: Righting ability was determined in mice before rapid rolling (unaroused). It is filed as functional. The procedure, abridged:
(§4)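 Male Simonsen (ICR) fBR mice, 18-24 g, groups of ten, dosed with aqueous compound. Righting ability checked before (unaroused) and after (aroused) rapid rolling in the hand; ED50 by Litchfield-Wilcoxon method.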

The species named for series [12] is Mus musculus. The series can be described thus: Compound was evaluated for maximal electroshock antagonism (MES) against mice. The class given is functional. The procedure, abridged: as §3
The species entered for series [13] is Mus musculus. The series can be described thus: Righting ability was determined in mice […] rapid rolling (aroused). It is filed as functional. The procedure, abridged: as §4
The species named for series [14] is Mus musculus. The series can be described thus: Mouse behavior activity was determined; Depressant-Stimulant. The class given is functional, organism-based. The procedure, abridged: as §1
Series [15] is filed under the species Mus musculus. The series can be described thus: Mouse behavior activity was determined;S= Stimulant Weak. It is filed as functional, organism-based.
Series [16] is filed under the species Mus musculus. The series can be described thus: Mouse behavior activity was determined; D=Depressant. It is filed as functional, organism-based. The procedure, abridged: as §1
The species named for series [17] is Mus musculus. The series can be described thus: Evaluated for antagonism of reserpine induced hypothermia;I= Inactive. The class given is functional, organism-based. The procedure, abridged:
as §2

Series [18] is filed under the species Mus musculus. The series can be described thus: Mouse behavior activity was determined; Stimulant-Depressant Weak. It is filed as functional, organism-based. The procedure, abridged: as §1
Series [19] concerns Mus musculus. The series can be described thus: Compound was evaluated in vivo for reserpine hypothermia after oral administration in mouse. Minimum active dose was reported,. The class given is functional. The procedure, abridged:
as §2

Series [20] in a line: Compound was evaluated for lethal dose in mouse in groups of ten (values in parentheses indicates 95% confidence limits). The settings on record: in vivo. The class given is toxicity, organism-based.
The species named for series [21] is Mus musculus. The series can be described thus: Compound was evaluated for maximal electroshock antagonism (MES) against mice (values in parentheses indicates 95% confidence limits). It is filed as functional. The procedure, abridged: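 Male HLa (ICR) BR mice, groups of eight to ten, given compound ip as aqueous solution 15 min before transcorneal electroshock (50 mA, 0.2 s). End point was abolition of tonic hind-limb extension; quantal ED50 derived by Litchfield-Wilcoxon.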

For series [22], the species on record is Mus musculus. The series can be described thus: Mouse behavior activity was determined; ST= Stimulant, D = Depressant. The class given is functional, organism-based. The procedure, abridged: as §1
The species named for series [23] is Mus musculus. The series can be described thus: Compound was evaluated for antagonism of reserpine induced hypothermia; I = inactive. It is filed as functional, organism-based. The procedure, abridged: as §2
Series [24] relates to Mus musculus. The series can be described thus: Mouse behavior activity was determined; I=inactive at a dose of 50 mg/Kg. The class given is functional, organism-based.
Series [25] deals with Norepinephrine transporter (Rattus norvegicus, UniProt Q9WTR4). The series is described as follows: (§5) Inhibition of the NE [3H]norepinephrine uptake by rat brain slices In vitro. It is filed as tissue-based. The procedure, abridged:
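Rat cerebral cortex slices at 5 mg tissue/mL Krebs-Henseleit buffer, incubated at 37 °C; blanks incubated at 4 °C, controls without drug. After 20 min, incubation stopped by filtration and tissue radioactivity measured. IC50 taken from linear regression of uptake inhibition.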

The subject of series [26] is Mus musculus. The series can be described thus: Reserpine hypothermia antagonism in mouse administered perorally with 5 mg/kg of reserpine 2 hour prior to test compound administration. It is filed as functional. To be noted: route oral.
The species named for series [27] is Mus musculus. The series is described as follows: Mouse behavior activity was determined; ST = Stimulant(Weak). It is filed as functional, organism-based. The procedure, abridged:
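Male Simonsen (ICR) fBR mice (18-24 g) given 3, 10, 30, 100, 300 or 1000 mg/kg ip as aqueous solution and observed for behaviour in groups of three.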

Series [28] concerns Mus musculus. The series is described as follows: Compound was evaluated in vivo for reserpine hypothermia after oral administration in mouse. Minimum active dose was reported, with the percent reversal at 10 mg/kg in parenthesis. It is filed as functional. The procedure, abridged:
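Male HLa (ICR) BR mice (18-24 g), groups of eight, dosed ip with 5 mg/kg reserpine 2 h before oral test compound given as aqueous solution. Rectal temperature measured hourly; 1-4-h thermia assessed by analysis of variance.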

The species named for series [29] is Mus musculus. The series is described as follows: (§6) Inhibition of radioactive NE [3H]norepinephrine uptake into mouse heart. The class given is functional. The procedure, abridged:
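Mice received compound ip before iv [3H]NE. At 3 h after [3H]NE, hearts were removed, washed, weighed, dissolved in Protosol and counted as dpm per mg tissue. Dose-response curves derived by linear regression.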

For series [30], the species on record is Rattus norvegicus. The series is described as follows: Inhibition of the 5-HT [14C]5-HT uptake by rat brain slices In vitro. The class given is functional. The procedure, abridged:
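Rat cerebral cortex slices, 5 mg tissue per mL Krebs-Henseleit buffer, incubated at 37 °C with [3H]NE or [14C]5-HT; blanks at 4 °C, undosed controls. Stopped after 20 min by filtration; slice radioactivity counted; IC50 from linear regression of uptake inhibition.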

The species named for series [31] is Mus musculus. The description is as §6. It is filed as functional. The procedure, abridged:
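Mice dosed ip (aqueous solution) before iv [3H]NE; hearts removed 3 h after label, washed, weighed, dissolved in Protosol and counted as dpm per mg tissue. Dose-response from linear regression.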
This is another data set of the same source.

For series [32], the species on record is Rattus norvegicus. The series is described as §5. The class given is functional.

Activity calls are given as the source filed them. The calls are words filed in the database; no cut-off is given here.

Norepinephrine transporter, sequence (Q9WTR4 whole entry): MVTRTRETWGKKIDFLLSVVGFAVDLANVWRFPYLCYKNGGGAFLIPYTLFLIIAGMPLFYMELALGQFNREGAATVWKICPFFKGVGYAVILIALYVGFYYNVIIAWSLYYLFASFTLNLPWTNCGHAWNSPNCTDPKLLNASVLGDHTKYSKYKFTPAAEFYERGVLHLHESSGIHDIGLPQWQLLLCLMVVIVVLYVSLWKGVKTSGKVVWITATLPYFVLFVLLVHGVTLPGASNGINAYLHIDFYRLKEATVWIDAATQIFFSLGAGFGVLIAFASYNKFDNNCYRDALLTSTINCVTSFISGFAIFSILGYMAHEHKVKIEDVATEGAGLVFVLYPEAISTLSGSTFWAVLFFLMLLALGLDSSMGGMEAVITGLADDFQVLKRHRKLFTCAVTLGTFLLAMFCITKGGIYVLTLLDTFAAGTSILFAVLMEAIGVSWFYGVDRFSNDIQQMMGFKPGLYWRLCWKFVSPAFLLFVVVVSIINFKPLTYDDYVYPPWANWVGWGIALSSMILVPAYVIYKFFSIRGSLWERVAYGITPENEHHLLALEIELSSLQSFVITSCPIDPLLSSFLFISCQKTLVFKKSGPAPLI

A word on the LD50: it is the dose expected to kill half of the subjects tested. By ED50 is commonly meant the midpoint of the dose-response relation. Take `COC(=O)NC1=NC(c2ccc(C=O)cc2)CN1C` (configuration not stated): the Mouse behavior activity result in the series listed under Mus musculus [1] was “Depressant - weak”. The molecule also displayed an LD50 in series [2] above 300 mg/kg. Also, the ED50 result in the series on Mus musculus [3] and in the series filed under Mus musculus [4] was “inactive” in each case. Further, the HYPO in the series filed under Mus musculus [5] is above 0.5 mg/kg. Besides, the “Log k'” value in series [6] is -0.53.
In the case of `CCCCCCOC(=O)NC1=NC(c2ccc(Cl)cc2)CN1` (configuration not stated), the Mouse behavior activity result in the series filed under Mus musculus [7] is reported as “Depressant - weak”. Further, the ED50 entry with Mus musculus [8] and in the series listed under Mus musculus [10] was “inactive” in each case. In series [2], the LD50 amounted to 200 mg/kg. In addition, the HYPO result in the series filed under Mus musculus [9] was “inactive”. For the same molecule, in [6], the “Log k'” value was 2.18.
In the case of `CC(C)OC(=O)NC1=NC(c2ccccc2F)CN1C` (configuration not stated), the Loss of righting reflex came out at 11 mg/kg in the series filed under Mus musculus [11] and 55 mg/kg in the series filed under Mus musculus [13]. In the series filed under Mus musculus [12], it took a dose of 23 mg/kg to reach the 50% effect level (ED50). In series [2], this molecule displayed an LD50 of 700 mg/kg. The “Log k'” value in series [6] worked out at 0.77. The Mouse behavior activity entry in the series filed under Mus musculus [14] is “Depressant-Stimulant”.
With `COC(=O)NC1=NC(c2ccc(Cl)cc2)CN1` (configuration not stated), the Mouse behavior activity entry in the series filed under Mus musculus [15] is listed as “Stimulant weak”. The ED50 in the series filed under Mus musculus [12] is around 200 mg/kg. The 50% lethal dose (LD50) in [2] stood at 500 mg/kg. Besides, the “Log k'” value in series [6] was 0.31.
In the series listed under Mus musculus [11], `COC(=O)NC1=NC(c2ccccc2SC)CN1C` (configuration not stated) gave a Loss of righting reflex of 70 mg/kg. The LD50 in [2] stood at 200 mg/kg. For the same molecule, the Mouse behavior activity result in the series filed under Mus musculus [16] is “Depressant”. Also, the ED50 result in the series filed under Mus musculus [10] is “inactive”. In series [6], the “Log k'” value is 0.63. Also, the HYPO result in the series filed under Mus musculus [17] was “inactive”.
As to `CCOC(=O)NC1=NC(c2ccc(O)cc2)CN1C(C)C` (configuration not stated), the Mouse behavior activity entry in the series filed under Mus musculus [18] is on record as “Stimulant-Depressant Weak”. The LD50 in series [2] turned out to be 200 mg/kg. The ED50 result in the series listed under Mus musculus [10] was “inactive”. The “Log k'” value in series [6] is 0.7. Further, in the series listed under Mus musculus [17], the HYPO entry was “inactive”.
As for `COC(=O)NC1=NC(c2cccc(Cl)c2Cl)CN1C` (configuration not stated), the ED50 worked out at 30 mg/kg in the series listed under Mus musculus [12] and 23 mg/kg in the series on Mus musculus [19]. Moreover, in [6], the “Log k'” value was 0.91.
Turning to `O=C1NC(=O)C(c2ccccc2)(c2ccccc2)N1` [PHENYTOIN], in series [20], the LD50 was found to be 700 mg/kg. The ED50 in the series listed under Mus musculus [21] amounted to 6 mg/kg. In the series filed under Mus musculus [22], the Mouse behavior activity result is “Stimulant”. Besides, the HYPO result in the series listed under Mus musculus [23] is “inactive”.
For `COC(=O)NC1=NC(c2ccc(O)c(O)c2)CN1` (configuration not stated), the LD50 in series [20] was above 1000 mg/kg. Also, the Mouse behavior activity entry in the series on Mus musculus [24] is “inactive”. The HYPO in the series listed under Mus musculus [5] is above 20 mg/kg. Also, the “Log k'” value in series [6] is on record as -1.51.
Usually IC50 stands for the midpoint of a concentration-inhibition curve. Low readings indicate greater potency, high ones weaker potency. `CN(C)CCC=C1c2ccccc2CCc2ccccc21` [AMITRIPTYLINE] returned an IC50 in [25] of 2500 nM. The LD50 in series [20] amounted to 70 mg/kg. Further, in the series with Mus musculus [26], the Reserpine hypothermia turned out to be 0.15 mg/kg. Besides, the Mouse behavior activity result in the series filed under Mus musculus [27] is “Partial stimulant”. Besides, the ED50 in the series filed under Mus musculus [21] was found to be 14 mg/kg; with Mus musculus [28] it was 8 mg/kg; in the series filed under Mus musculus [29], 4.4 mg/kg. In addition, the HYPO in the series filed under Mus musculus [5] was below 0.5 mg/kg.
For the molecule `CN1CC(c2ccccc2Cl)N=C1N` (configuration not stated), the IC50 in the series filed under Rattus norvegicus [30] amounted to 30000 nM; in the series listed under Rattus norvegicus [32], 500 nM. In the series listed under Mus musculus [31], the ED50 worked out at 18.3 mg/kg. The molecule also had a Reserpine hypothermia in the series on Mus musculus [26] of 0.15 mg/kg. Besides, in the series listed under Mus musculus [5], the HYPO is below 0.5 mg/kg.
